Assay results from article PMC4958579 (Cell chemical biology, 2016).

How the values were obtained:
[1] = target: Flag-tagged full-length KDM5B (Homo sapiens, UniProt Q9UGL1); assay: AlphaLISA / AlphaScreen demethylase assay, KDM5B; assay type: biochemical; details: nanomolar enzyme concentration; two independent assays
Method in brief: (§1)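 Full-length human enzymes, Flag-tagged and purified from Sf21 insect cells, assayed for demethylation by AlphaScreen.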

[2] = test system: KDM4A catalytic domain (residues 1-350); assay: Demethylase inhibition, KDM4A catalytic domain; assay type: biochemical
[3] = target: KDM6B catalytic domain (residues 1043-1682) (Homo sapiens, UniProt O15054); assay: AlphaScreen demethylase assay, KDM6B; assay type: biochemical; details: at 50 μM, the highest inhibitor concentration tested
Method in brief: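 Purified KDM6B catalytic domain (residues 1043-1682) was assayed by AlphaScreen for demethylase activity across a test-compound concentration series, with 50 μM the highest concentration tested. IC50 was averaged from 4 independent experiments, with S.E.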

full-length KDM6A = full-length KDM6A (Homo sapiens, UniProt O15550); assay: AlphaScreen demethylase assay, KDM6A; assay type: biochemical; details: at 50 μM, the highest inhibitor concentration tested
Method in brief: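 Full-length KDM6A demethylase activity measured by AlphaScreen with test compound up to 50 μM, the highest concentration tested. Two independent experiments; average and S.E. reported.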

[4] = target: Flag-tagged full-length KDM5A (Homo sapiens, UniProt P29375); assay: AlphaLISA / AlphaScreen demethylase assay, KDM5A; assay type: biochemical; details: nanomolar enzyme concentration; two independent assays
Method in brief: as §1

[5] = target: Flag-tagged full-length KDM5C (Homo sapiens, UniProt P41229); assay: AlphaLISA / AlphaScreen demethylase assay, KDM5C; assay type: biochemical; details: nanomolar enzyme concentration; two independent assays
Method in brief: as §1

MDA-MB-231 cells [6] = assay: Colony formation assay, MDA-MB-231; assay type: cell-based, human; details: 5 μM
Method in brief: (§2)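 Cells were treated with DMSO or 5 μM test compound and colonies quantified by image intensity. Percent intensity was normalized to the average percent intensity of DMSO-treated cells, with SEM error bars. Data are from biological duplicate experiments, each run in triplicate.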

MCF7 cells [7] = assay: Real time RT-PCR of KDM5 target genes, MCF7; assay type: cell-based, human; details: 5 μM for 3 days
Method in brief: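 MCF7 cells were exposed to DMSO or 5 μM test compound for 3 days. BRCA1, STK6, BUB3, BUB1B, MT1F and MT1H mRNA levels were then quantified by real-time RT-PCR, with SEM error bars.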

ZR-75-1 cells = assay: Colony formation assay, ZR-75-1; assay type: cell-based, human; details: 5 μM
Method in brief: as §2

MDA-MB-231 cells [8] = assay: Western blot of global histone methylation, MDA-MB-231; assay type: cell-based, human; details: 5 μM, 3 days
Method in brief: (§3)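 Cells were exposed to DMSO or 5 μM test compound for 3 days and histone marks detected by western blot. Fold is H3K4me3 band intensity over total H3, normalized to the DMSO control. Data are from biological duplicate experiments, each run in duplicate.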

[9] = test system: MCF10A immortalized, non-transformed mammary epithelial cells; assay: Colony formation assay, MCF10A; assay type: cell-based, human; details: 5 μM
PC9 lung cancer cells = assay: Colony formation assay, PC9; assay type: cell-based, human; details: 5 μM
MCF7 cells [10] = assay: Western blot of global histone methylation, MCF7; assay type: cell-based, human; details: 5 μM, 3 days
Method in brief: as §3

MCF7 cells [11] = assay: Colony formation assay, MCF7; assay type: cell-based, human; details: 5 μM
Method in brief: as §2

BT474 cells = assay: Colony formation assay, BT474; assay type: cell-based, human; details: 5 μM
Method in brief: as §2

KDM5B and KDM5C = details: ref Horton et al., 2016; cited from earlier work

KDM6B catalytic domain (residues 1043-1682), sequence (O15054 1043-1682 isoform O15054-1): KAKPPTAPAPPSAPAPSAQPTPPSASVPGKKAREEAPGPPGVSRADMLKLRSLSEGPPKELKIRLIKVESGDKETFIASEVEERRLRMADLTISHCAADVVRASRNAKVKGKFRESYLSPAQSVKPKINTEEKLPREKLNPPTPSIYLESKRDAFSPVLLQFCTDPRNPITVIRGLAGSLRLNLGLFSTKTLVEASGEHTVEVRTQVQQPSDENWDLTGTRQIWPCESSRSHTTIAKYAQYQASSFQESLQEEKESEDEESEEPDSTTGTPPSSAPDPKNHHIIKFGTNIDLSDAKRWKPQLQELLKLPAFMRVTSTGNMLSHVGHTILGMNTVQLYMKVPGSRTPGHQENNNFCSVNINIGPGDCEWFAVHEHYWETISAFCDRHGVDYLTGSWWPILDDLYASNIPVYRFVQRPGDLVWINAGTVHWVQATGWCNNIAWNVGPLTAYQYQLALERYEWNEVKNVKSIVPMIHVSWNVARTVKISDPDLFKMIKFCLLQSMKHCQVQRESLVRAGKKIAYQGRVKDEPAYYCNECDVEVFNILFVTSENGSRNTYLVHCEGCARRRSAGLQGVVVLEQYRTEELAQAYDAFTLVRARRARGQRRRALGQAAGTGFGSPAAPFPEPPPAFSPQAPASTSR
full-length KDM6A, sequence (O15550 whole entry, species assumed): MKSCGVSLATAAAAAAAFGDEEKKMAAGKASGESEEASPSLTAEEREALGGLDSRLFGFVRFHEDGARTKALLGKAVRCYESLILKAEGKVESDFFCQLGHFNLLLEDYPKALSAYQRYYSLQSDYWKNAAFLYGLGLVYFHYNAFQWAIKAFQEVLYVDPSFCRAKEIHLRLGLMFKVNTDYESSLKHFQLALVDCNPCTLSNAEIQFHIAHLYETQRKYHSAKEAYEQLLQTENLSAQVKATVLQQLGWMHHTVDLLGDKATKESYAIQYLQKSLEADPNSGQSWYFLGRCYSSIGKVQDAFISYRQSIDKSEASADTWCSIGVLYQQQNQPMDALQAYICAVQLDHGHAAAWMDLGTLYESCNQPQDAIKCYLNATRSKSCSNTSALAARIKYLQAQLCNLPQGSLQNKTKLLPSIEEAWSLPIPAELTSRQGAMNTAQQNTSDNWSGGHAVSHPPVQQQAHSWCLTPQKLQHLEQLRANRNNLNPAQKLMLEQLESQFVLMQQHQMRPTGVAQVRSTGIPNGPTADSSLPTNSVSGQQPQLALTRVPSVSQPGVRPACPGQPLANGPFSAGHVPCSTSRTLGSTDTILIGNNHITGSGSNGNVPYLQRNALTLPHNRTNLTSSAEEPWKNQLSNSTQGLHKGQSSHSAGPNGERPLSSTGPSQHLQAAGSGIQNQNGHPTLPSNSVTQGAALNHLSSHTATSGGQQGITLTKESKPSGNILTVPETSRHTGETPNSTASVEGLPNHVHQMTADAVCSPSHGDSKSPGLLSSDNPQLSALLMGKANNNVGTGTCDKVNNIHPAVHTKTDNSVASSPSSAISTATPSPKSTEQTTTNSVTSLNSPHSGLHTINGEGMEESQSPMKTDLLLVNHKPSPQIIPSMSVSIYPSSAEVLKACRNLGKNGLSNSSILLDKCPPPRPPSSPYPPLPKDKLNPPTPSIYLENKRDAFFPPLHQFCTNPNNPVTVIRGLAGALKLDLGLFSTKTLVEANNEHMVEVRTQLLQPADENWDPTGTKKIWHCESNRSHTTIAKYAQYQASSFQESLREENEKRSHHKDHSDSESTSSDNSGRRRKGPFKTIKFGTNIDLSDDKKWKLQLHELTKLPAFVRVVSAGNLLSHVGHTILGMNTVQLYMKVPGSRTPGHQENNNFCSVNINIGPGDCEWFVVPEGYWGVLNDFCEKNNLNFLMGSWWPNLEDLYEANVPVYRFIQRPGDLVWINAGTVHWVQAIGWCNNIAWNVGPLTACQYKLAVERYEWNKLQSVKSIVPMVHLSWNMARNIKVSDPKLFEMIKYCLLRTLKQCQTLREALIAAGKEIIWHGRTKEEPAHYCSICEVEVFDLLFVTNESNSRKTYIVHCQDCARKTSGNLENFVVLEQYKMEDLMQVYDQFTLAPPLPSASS
Flag-tagged full-length KDM5B, sequence (Q9UGL1 whole entry): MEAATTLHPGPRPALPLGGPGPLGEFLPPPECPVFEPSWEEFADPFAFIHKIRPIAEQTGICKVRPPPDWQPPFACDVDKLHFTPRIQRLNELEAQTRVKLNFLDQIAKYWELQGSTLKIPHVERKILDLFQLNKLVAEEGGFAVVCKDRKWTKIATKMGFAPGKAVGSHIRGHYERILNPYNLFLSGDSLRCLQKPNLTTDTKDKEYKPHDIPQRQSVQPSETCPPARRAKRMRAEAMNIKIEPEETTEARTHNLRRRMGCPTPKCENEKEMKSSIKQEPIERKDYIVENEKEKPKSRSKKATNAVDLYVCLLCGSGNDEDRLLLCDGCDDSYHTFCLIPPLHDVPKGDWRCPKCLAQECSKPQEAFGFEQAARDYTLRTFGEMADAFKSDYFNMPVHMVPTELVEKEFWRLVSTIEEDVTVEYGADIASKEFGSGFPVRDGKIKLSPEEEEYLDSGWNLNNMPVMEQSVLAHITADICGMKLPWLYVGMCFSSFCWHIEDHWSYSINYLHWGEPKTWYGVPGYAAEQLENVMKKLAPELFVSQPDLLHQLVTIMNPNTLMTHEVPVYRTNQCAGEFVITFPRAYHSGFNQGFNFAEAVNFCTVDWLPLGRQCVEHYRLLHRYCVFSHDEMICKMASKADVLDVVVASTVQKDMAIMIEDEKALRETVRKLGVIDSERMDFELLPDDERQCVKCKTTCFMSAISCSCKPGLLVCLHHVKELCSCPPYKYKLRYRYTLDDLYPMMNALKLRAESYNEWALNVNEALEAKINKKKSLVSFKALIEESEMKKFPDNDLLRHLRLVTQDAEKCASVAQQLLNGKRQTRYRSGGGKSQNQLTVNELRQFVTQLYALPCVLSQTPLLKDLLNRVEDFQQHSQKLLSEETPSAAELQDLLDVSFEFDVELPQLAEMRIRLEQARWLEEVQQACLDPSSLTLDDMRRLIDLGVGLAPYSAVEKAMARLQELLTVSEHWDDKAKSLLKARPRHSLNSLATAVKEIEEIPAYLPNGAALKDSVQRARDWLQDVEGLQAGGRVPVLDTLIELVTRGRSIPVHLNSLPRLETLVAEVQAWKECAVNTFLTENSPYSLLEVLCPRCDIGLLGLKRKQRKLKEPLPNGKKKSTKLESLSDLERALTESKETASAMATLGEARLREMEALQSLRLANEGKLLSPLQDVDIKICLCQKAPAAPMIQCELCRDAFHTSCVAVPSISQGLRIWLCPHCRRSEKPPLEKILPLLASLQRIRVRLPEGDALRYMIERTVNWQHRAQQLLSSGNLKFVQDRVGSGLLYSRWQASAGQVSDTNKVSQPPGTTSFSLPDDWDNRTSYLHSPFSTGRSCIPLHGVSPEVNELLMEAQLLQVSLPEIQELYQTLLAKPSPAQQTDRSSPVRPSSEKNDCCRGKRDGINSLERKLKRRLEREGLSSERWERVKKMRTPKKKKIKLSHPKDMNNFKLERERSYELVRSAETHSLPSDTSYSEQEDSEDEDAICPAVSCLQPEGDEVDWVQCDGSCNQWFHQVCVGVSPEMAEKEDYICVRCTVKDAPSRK
Flag-tagged full-length KDM5C, sequence (P41229 whole entry): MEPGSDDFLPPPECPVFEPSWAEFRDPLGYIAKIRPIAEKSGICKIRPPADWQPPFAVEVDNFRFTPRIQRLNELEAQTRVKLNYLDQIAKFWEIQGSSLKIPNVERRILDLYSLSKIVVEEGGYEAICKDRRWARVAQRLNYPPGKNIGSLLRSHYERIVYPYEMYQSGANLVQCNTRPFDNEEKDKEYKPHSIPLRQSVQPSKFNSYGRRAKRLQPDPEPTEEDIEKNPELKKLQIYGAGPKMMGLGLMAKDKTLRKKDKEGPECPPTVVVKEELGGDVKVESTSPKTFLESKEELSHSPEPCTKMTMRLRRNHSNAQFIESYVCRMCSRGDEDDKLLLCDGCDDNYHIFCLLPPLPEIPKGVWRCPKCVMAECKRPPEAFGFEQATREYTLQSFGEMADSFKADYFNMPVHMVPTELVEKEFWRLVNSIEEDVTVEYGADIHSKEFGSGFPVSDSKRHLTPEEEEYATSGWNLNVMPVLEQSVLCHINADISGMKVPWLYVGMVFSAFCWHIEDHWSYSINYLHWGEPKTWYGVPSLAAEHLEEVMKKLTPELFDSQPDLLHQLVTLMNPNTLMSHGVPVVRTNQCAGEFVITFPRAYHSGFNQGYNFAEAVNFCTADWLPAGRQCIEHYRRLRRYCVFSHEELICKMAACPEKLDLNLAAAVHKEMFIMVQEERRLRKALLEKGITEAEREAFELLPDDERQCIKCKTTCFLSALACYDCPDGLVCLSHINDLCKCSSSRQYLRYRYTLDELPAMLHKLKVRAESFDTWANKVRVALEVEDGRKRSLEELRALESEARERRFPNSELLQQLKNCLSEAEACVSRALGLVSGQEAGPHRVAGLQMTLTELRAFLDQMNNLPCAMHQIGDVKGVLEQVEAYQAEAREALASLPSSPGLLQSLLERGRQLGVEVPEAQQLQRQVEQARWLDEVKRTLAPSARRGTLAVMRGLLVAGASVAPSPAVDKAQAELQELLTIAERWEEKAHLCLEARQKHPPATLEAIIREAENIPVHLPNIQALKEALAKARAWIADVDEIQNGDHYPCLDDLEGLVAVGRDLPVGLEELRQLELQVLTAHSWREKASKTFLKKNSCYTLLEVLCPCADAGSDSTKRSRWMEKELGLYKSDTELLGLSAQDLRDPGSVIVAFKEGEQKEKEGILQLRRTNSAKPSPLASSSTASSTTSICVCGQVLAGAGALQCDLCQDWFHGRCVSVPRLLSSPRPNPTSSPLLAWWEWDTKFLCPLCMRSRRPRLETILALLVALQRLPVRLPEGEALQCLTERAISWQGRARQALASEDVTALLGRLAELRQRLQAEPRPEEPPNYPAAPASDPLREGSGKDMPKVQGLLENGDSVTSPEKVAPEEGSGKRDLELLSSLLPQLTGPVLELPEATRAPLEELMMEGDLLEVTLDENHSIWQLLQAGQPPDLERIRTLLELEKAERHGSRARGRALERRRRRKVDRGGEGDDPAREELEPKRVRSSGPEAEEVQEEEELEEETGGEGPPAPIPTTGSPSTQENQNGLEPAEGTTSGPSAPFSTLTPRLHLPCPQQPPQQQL

CCN(CCN(C)C)C(=O)CNCc1cc(C(=O)O)ccn1 [KDM5-C49]
IC50, full-length KDM5B [1]: nanomolar range | weaker potency against KDM4A catalytic domain than against KDM5B catalytic domain or full length KDM5B [2]: ~ 10 fold | inhibition of KDM6B activity [3]: ≤ 50% | inhibition of KDM6A activity (full-length KDM6A): ≤ 50% | IC50, full-length KDM5A [4]: nanomolar range | IC50, full-length KDM5C [5]: nanomolar range

CCOC(=O)c1ccnc(CNCC(=O)N(CC)CCN(C)C)c1 [KDM5-C70]
effect on colony formation (MDA-MB-231 cells [6]): none were significantly affected | expression of MT1F mRNA (MCF7 cells [7]): increase | expression of MT1H mRNA (MCF7 cells [7]): increase | growth inhibited (colony formation) (ZR-75-1 cells): 70% | H3K4me2/me1, H3K27me3, H3K9me3/H3K36me3 levels (MDA-MB-231 cells [8]): little impact | global levels of H3K4me3 (MDA-MB-231 cells [8]): significantly increased | effect on colony formation [9]: none were significantly affected | effect on colony formation (PC9 lung cancer cells): none were significantly affected | H3K4me2/me1, H3K27me3, H3K9me3/H3K36me3 levels (MCF7 cells [10]): little impact | global levels of H3K4me3 (MCF7 cells [10]): significantly increased | growth inhibited (colony formation) (MCF7 cells [11]): 85% | growth inhibited (colony formation) (BT474 cells): 97%

Clc1ccc(N/N=C(\c2ccccc2)c2ccccn2)nc1 [JIB-04]
increased potency against KDM5B compared to KDM5C (KDM5B and KDM5C): ~ 8 fold

O=C(O)CCNc1cc(N2CCc3ccccc3CC2)nc(-c2ccccn2)n1 [GSK-J1]
more active against KDM5C than against KDM5B (KDM5B and KDM5C): ~ 8.5 fold
